M5 ag = human M5 muscarinic receptor agonists, primary screen, CHO-K1 cells, Fluo-8 calcium fluorescence; Muscarinic acetylcholine receptor M5 (Homo sapiens), P08912; CHO-K1 hM5 cells; 0% DMSO wells, 100% maximal acetylcholine response; activation, % at 3 µM; 360,000 tested, 0.19% active; AID 624037, 2012;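 active = activation above the run's mean over test compounds plus 3 SD, cut at about 23% in these data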;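 note: signal is peak over basal fluorescence ratio across the kinetic read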
CHRM1 agonist = human M1 muscarinic receptor agonists, primary screen, Fluo-8 calcium fluorescence, CHO-K1 cells, HTS. AID 588814, 2011. activation, % at 3 µM. 360,000 tested, 0.33% active. CHO-K1 hM1, agonist mode; 0% DMSO, 100% acetylcholine EC100. Muscarinic acetylcholine receptor M1 (Homo sapiens), P11229;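 active = activation above the run's mean compound activation plus 3 SD, cut at about 16% in these data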;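 note: peak over basal fluorescence ratio within a 140 s kinetic read after compound addition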
Target sequence (P11229 whole entry, looked up): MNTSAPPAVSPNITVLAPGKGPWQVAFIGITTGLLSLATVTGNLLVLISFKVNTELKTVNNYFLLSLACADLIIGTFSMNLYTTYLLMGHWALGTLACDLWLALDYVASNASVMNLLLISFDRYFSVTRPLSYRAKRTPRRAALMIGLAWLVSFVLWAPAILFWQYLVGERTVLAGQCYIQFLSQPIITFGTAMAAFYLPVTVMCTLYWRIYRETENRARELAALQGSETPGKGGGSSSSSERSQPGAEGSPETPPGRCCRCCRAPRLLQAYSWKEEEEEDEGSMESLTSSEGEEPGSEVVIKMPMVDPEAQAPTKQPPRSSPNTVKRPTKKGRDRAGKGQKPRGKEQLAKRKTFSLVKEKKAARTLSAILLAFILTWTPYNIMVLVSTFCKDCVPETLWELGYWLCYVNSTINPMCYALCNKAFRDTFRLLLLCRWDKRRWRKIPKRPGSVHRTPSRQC
M1 antag = human M1 muscarinic receptor antagonists, primary screen, CHO-K1 cells, Fluo-8 calcium fluorescence, 1536-well | Muscarinic acetylcholine receptor M1 (Homo sapiens), P11229 | CHO-K1 hM1, ACh EC80 antagonist | inhibition, % at 3 µM | 360,000 tested, 1.3% active | AID 588852, 2011;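 active = percent inhibition above its own plate's cutoff, namely the mean of that plate's compound wells plus 3 SD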;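 note: peak over basal fluorescence ratio during 140 s after agonist addition; 0% = ACh EC80 plus DMSO and 100% = DMSO alone without agonist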
M1 PAM = human M1 muscarinic receptor positive allosteric modulators, primary screen, CHO-K1 cells, Fluo-8 calcium fluorescence, 1536-well | 360,000 tested, 0.088% active | Muscarinic acetylcholine receptor M1 (Homo sapiens), P11229 | AID 588819, 2011 | CHO-K1 hM1, ACh EC20; 0% = ACh EC20, 100% = maximal ACh | activation, % at 3 µM; in the data active = activation above about 19%, passing the limit was not always enough
M5 PAM = human M5 muscarinic receptor positive allosteric modulators, primary screen, CHO-K1 cells, Fluo-8 calcium fluorescence; Muscarinic acetylcholine receptor M5 (Homo sapiens), P08912; CHO-K1 hM5, ACh EC20 PAM; 0% = ACh EC20, 100% = ACh EC100; activation, % at 3 µM; 360,000 tested, 0.3% active; AID 624038, 2012;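 active = activation above the run cutoff, the mean activation of all test compounds plus 3 SD, cut at about 18% in these data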
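System – CHO-K1 hM5 cells · Compound – 3 µM, single dose · Incubation – compound preincubation 140 s before EC20 acetylcholine addition · Technique – Fluo-8 calcium fluorescence · Measure – Max/basal fluorescence ratio as % of EC20–EC100 ACh window · Benchmarks – low control EC20 acetylcholine (0%), high control EC100 acetylcholine (100%) · Replication – singlicate, one well per test compound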
CHRM5 antagonist = human M5 muscarinic receptor antagonists, primary screen, CHO cells, Fluo-8 calcium fluorescence; Muscarinic acetylcholine receptor M5 (Homo sapiens), P08912; CHO-hM5 cells, ACh EC80; 360,000 tested, 0.59% active; inhibition, % at 3 µM; AID 624040, 2012;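 active = inhibition above a per-plate cutoff, the mean of that plate's test compounds plus 3 SD, cut at about 27% in these data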;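 note: 0% = acetylcholine EC80 with DMSO and 100% = DMSO without agonist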
Numbers without * were called inactive; / = no result given. The list is not random: actives were taken first. Their share in the collection is about 2%.

SMILES | M5 ag | CHRM1 agonist | M1 antag | M1 PAM | M5 PAM | CHRM5 antagonist
CCN(CC)c1ccc(/C=C2/C(=O)c3ccc(C(=O)O)cc3C2=O)cc1 | 32.6* | 186.4* | 76.2* | -27.3 | -17.2 | 17.9
Cc1cc(NCC(=O)Nc2ccc(C)c(S(=O)(=O)N3CCOCC3)c2)ccc1Br | 5.3 | 6.2 | 21.3 | -12.2 | -10.8 | 9.7
Cc1ccc(C(=O)NNC(=S)NC(=O)c2ccccc2)cc1 | 66.5* | 52.3* | 52.3* | -26.9 | -30.3 | 30.2*
CCCCCn1nc(C(=O)OCC(=O)c2c(N)n(C)c(=O)n(C)c2=O)c2ccccc2c1=O | 2.7 | -0.9 | -5.8 | 8.1 | 6.2 | 9.6
NCCC(=O)N1c2ccccc2Sc2ccccc21 | -20.4 | -8.3 | 41.3* | -26.0 | -32.5 | 14.6
Cn1cc(CNC(=O)c2cc(-c3ccccc3)nc3ccc(Br)cc23)cn1 | -1.4 | -8.0 | 8.8 | -10.0 | -13.1 | 14.5
O=[N+]([O-])c1c(Nc2ccc(O)cc2)cc(Cl)c2nonc12 | -7.7 | -11.7 | 41.5* | -14.8 | -10.4 | 43.2*
COc1cccc(-c2cnc(C(O)c3cccc(C)c3C)[nH]2)c1 (stereo not given) | 2.3 | -1.4 | -4.7 | 5.7 | 2.1 | 7.3
O=C(NCc1cccnc1)C1CCCN(S(=O)(=O)c2cccc3nsnc23)C1 (stereo not given) | -4.6 | -9.2 | 38.2* | -21.6 | -15.7 | 11.8
CC(C)(C)c1ccc(C(=O)N2CCC2(C)C(=O)NCc2cccs2)cc1 (stereo not given) | 5.4 | 0.3 | -1.1 | -8.8 | 1.0 | -5.1
O=C(CN1CCCCCC1)Nc1ccc(Oc2ccccc2)cc1 | -11.4 | -6.0 | 42.0* | -22.5 | -10.6 | 9.9
CSc1nc2sc3c(c2c(=O)n1C1CCCCC1)CCN(C)C3 | -11.0 | -5.9 | 29.3* | -22.7 | 7.3 | -2.6
COCCNc1nc(N2CCCCC2)c2cnn(C)c2n1 | -1.6 | -2.3 | -13.9 | 7.2 | 18.3* | -25.5
CCN(CC)C1CCN(C(=O)c2cc(COc3ccc(F)cc3Cl)on2)C1 (stereo not given) | -13.1 | 1.7 | 69.5* | -18.9 | 4.7 | -4.7
CNC(=O)COC(=O)c1c2c(nc3ccccc13)CCC2 | -1.5 | -3.0 | 12.1 | 2.5 | -0.2 | 0.8
CN(C)S(=O)(=O)N1CCN(c2cccc(Cl)c2)CC1 | -0.2 | -3.5 | -0.7 | 3.1 | -5.4 | -1.2
c1ccc2c(c1)OCC(CNc1ncnc3sccc13)O2 (stereo not given) | 6.2 | 0.7 | 22.1 | -11.5 | -17.1 | 35.3*
O=C(NCc1ccncc1)[C@@H]1CCCN1C(=O)[C@@H]1CCCN1C(=O)c1ccccc1 | 0.7 | / | / | / | -0.4 | -3.0
Cc1sc2ncnc(N/N=C/c3cccc(O)c3)c2c1C | -0.3 | 1.0 | -8.2 | 2.1 | -5.5 | 1.8
Nc1nnc(SCc2ccc(Cl)cc2)s1 | -3.7 | -4.8 | 28.0* | -11.1 | -9.6 | 6.0
COCCNc1nc(NCc2ccccc2)c2cnn(C)c2n1 | 1.9 | -1.5 | 9.8 | -4.8 | 2.7 | 1.8
COc1ccccc1N(CC(=O)Nc1ccc2c(c1)OCO2)S(=O)(=O)c1ccccc1 | 1.6 | -2.7 | 11.7 | -4.6 | -10.0 | 9.3
COc1ccc(NS(=O)(=O)c2cc(NC(=O)CCNC(C)=O)ccc2N2CCCCC2)cc1 | -0.3 | -5.3 | 44.0* | -11.3 | -0.4 | 8.2
CCOC(=O)c1cnc2ccc(OC)cc2c1NCc1ccccc1 | -2.9 | -9.4 | 13.4 | -6.0 | -6.6 | 0.7
CC(C(=O)Nc1ccon1)N1C(=O)c2ccccc2S1(=O)=O (stereo not given) | -5.1 | -2.9 | -6.7 | 8.0 | -1.7 | 5.0
SMILES | M5 ag | CHRM1 agonist | M1 antag | M1 PAM | M5 PAM | CHRM5 antagonist
Cc1c(O)ccc2c(-c3ccccc3)cc(=O)oc12 | 3.3 | 1.1 | 7.6 | -11.2 | -6.6 | 6.3
CC(=O)N1CCN(C(=O)c2cccc(S(=O)(=O)NCc3ccccc3)c2)CC1 | -6.5 | -0.7 | -10.9 | 10.5 | 3.1 | -4.4
O=c1cc(-c2ccccc2)nc(SCCOc2ccccc2Cl)[nH]1 | -6.4 | -7.2 | -4.7 | 6.3 | -4.7 | 0.2
Cc1ccc(C)c(N2CCN(C(=O)CCCOc3cc(=O)n(C)c4ccccc34)CC2)c1 | 1.2 | 2.1 | 37.0* | -13.2 | -18.7 | 18.4
CCOc1ccc(C(=O)CN2C(=O)NC3(CCCc4ccccc43)C2=O)cc1 (stereo not given) | 1.0 | -3.1 | -7.0 | 4.2 | -3.0 | 5.7
Cc1cccc(C)c1-n1nnnc1C(c1ccccc1)N1CCN(C/C=C/c2ccccc2)CC1 (stereo not given) | -7.8 | -7.3 | 60.5* | -25.6 | -22.3 | 31.4*
CCC1CCCCN1CCCNC(=O)CC1Oc2ccc(C)cc2NC1=O (stereo not given) | -4.3 | -14.0 | 41.3* | -26.3 | -10.0 | 1.4
COCCNc1nc(Oc2ccc(C(N)=O)cc2)c2sccc2n1 | -0.5 | 1.0 | -4.2 | 1.0 | -5.9 | -3.1
COc1cc(/C=C/C(O)=C/C(=O)/C=C/c2ccc(O)cc2)ccc1O | 47.9* | 18.3* | 39.3* | -19.9 | -34.8 | 40.6*
N#C/C(=C(/O)CN1CCOCC1)c1nc(-c2ccccc2)cs1 | 1.5 | -0.3 | -6.8 | 2.2 | -3.0 | 6.9
CN(C)C(=O)C1C2NC(=S)N(c3cccc(Cl)c3)C1(C)Oc1ccc(Cl)cc12 (stereo not given) | 3.4 | -2.5 | -0.8 | 8.5 | 7.8 | 2.7
CCOCCn1ccc2c(OCC(=O)Nc3ccccc3OC)cccc2c1=O | -3.0 | -3.2 | 30.2* | -13.9 | -27.2 | 17.6
Cc1cccc(C)c1-n1nnnc1C(c1cccs1)N1CCN(C/C=C/c2ccccc2)CC1 (stereo not given) | -7.7 | -7.2 | 26.5 | -24.1 | -22.1 | 28.8*
CC(C)C(=O)Nc1ccc(C(=O)N2CCCCCC2)cc1 | -0.7 | -1.8 | -10.5 | 11.8 | 3.2 | -4.9
C/C(=N\Nc1ncnc2sc(C)c(C)c12)c1ccccn1 | -0.9 | -3.8 | -5.9 | 1.7 | 22.0* | -21.8
CC(Sc1ccc(Cl)cc1)C(=O)Nc1ccc(S(=O)(=O)N2CCOCC2)cc1 (stereo not given) | 38.8* | 22.4* | -0.8 | 9.8 | 6.6 | 6.0
